As a reminder, the MIC is the smallest concentration in the dilution series that meets the test's criterion for growth inhibition.

Molecules are shown by their SMILES. In brackets after ≈: the same amount, converted by molar mass.

Assay [1] deals with Bacillus subtilis. Briefly: Evaluated for the minimum inhibitory concentration (MIC) which inhibits the growth of Bacillus subtilis ATCC 6051. Type of assay: functional. The essentials:
(§1)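 Agar dilution on trypticase soy agar plates holding sample or standard at 0 to 200 μg/mL agar. Solutions were made and diluted in Me₂SO or water. Each plate was inoculated twice with every organism using a Steers replicator and incubated 18 h at 37 °C. MIC was taken as the lowest level that inhibited growth.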

Assay [2] concerns Klebsiella pneumoniae. Briefly: Evaluated for the minimum inhibitory concentration (MIC) which inhibits the growth of Klebsiella pneumoniae ATCC 27736. It is filed as functional. The method in brief:
as §1

Assay [3] relates to Proteus mirabilis. Put plainly: Evaluated for the minimum inhibitory concentration (MIC) which inhibits the growth of Proteus mirabilis MIT B-52. It is filed as functional. The essentials:
as §1

For assay [4], the system named is Proteus vulgaris. Put plainly: Evaluated for the minimum inhibitory concentration (MIC) which inhibits the growth of Proteus vulgaris ATCC 6380. It is filed as functional. The essentials:
as §1

Assay [5] deals with Pseudomonas aeruginosa. Briefly: Evaluated for the minimum inhibitory concentration (MIC) which inhibits the growth of Pseudomonas aeruginosa ATCC 9721. It is filed as functional. The method in brief:
as §1

Assay [6] concerns Micrococcus luteus. Put plainly: Evaluated for the minimum inhibitory concentration (MIC) which inhibits the growth of Sarcina lutea ATCC 9341. Type of assay: functional. The essentials:
as §1

Assay [7] concerns Shigella sonnei. Briefly: Evaluated for the minimum inhibitory concentration (MIC) which inhibits the growth of Shigella sonnei ATCC 11060. It is filed as functional. The method in brief: as §1
Assay [8] concerns Staphylococcus epidermidis. Put plainly: Evaluated for the minimum inhibitory concentration (MIC) which inhibits the growth of Staphylococcus epidermidis ATCC 14990. Type of assay: functional. The essentials:
as §1

Assay [9] has as its system Salmonella typhimurium. Briefly: Evaluated for the minimum inhibitory concentration (MIC) which inhibits the growth of. It is filed as functional, salmonella typhimurium a. Particulars: Salmonella enterica. The method in brief:
as §1

Assay [10] deals with Staphylococcus aureus. Put plainly: Evaluated for the minimum inhibitory concentration (MIC) which inhibits the growth of Staphylococcus aureus ATCC 25923. It is filed as functional. The essentials: as §1
The subject of assay [11] is Streptococcus pyogenes. Briefly: Evaluated for the minimum inhibitory concentration (MIC) which inhibits the growth of Streptococcus pyogenes ATCC 10389. It is filed as functional. The method in brief: as §1
In assay [12] the test system is Enterobacter cloacae. Put plainly: Evaluated for the minimum inhibitory concentration (MIC) which inhibits the growth of Enterobacter cloacae ATCC 13047. Type of assay: functional. The essentials:
as §1

Assay [13] concerns Escherichia coli. Put plainly: Evaluated for the minimum inhibitory concentration (MIC) which inhibits the growth of Escherichia coli ATCC 25922. Type of assay: functional. The method in brief:
as §1

In assay [14] the test system is Serratia marcescens. Put plainly: Evaluated for the minimum inhibitory concentration (MIC) which inhibits the growth of Serratia marcescens MIT B-43. It is filed as functional. The essentials:
as §1

The subject of assay [15] is Bacillus subtilis. Put plainly: Evaluated for the minimum inhibitory concentration (MIC) which inhibits the growth of Bacillus subtilis ATCC 6051 (gram-positive). It is filed as functional. The method in brief:
as §1

Assay [16] has as its system Enterobacter cloacae. Briefly: Evaluated for the minimum inhibitory concentration (MIC) which inhibits the growth of Enterobacter cloacae ATCC 13047 (gram-negative). Type of assay: functional. The method in brief: as §1
For assay [17], the system named is Escherichia coli. Briefly: Evaluated for the minimum inhibitory concentration (MIC) which inhibits the growth of Escherichia coli ATCC 25922 (gram-negative). Type of assay: functional. The method in brief:
as §1

The subject of assay [18] is Klebsiella pneumoniae. Briefly: Evaluated for the minimum inhibitory concentration (MIC) which inhibits the growth of Klebsiella pneumoniae ATCC 27736 (gram-negative). It is filed as functional. The method in brief:
as §1

For assay [19], the system named is Proteus mirabilis. Briefly: Evaluated for the minimum inhibitory concentration (MIC) which inhibits the growth of Proteus mirabilis MIT B-52 (gram-negative). Type of assay: functional. The method in brief: as §1
In assay [20] the test system is Proteus vulgaris. Briefly: Evaluated for the minimum inhibitory concentration (MIC) which inhibits the growth of Proteus vulgaris ATCC 6380 (gram-negative). It is filed as functional. The essentials: as §1
Assay [21] deals with Pseudomonas aeruginosa. Briefly: Evaluated for the minimum inhibitory concentration (MIC) which inhibits the growth of Pseudomonas aeruginosa ATCC 9721 (gram-negative). Type of assay: functional. The essentials: as §1
In assay [22] the test system is Salmonella typhimurium. Briefly: Evaluated for the minimum inhibitory concentration (MIC) which inhibits the growth of Salmonella Typhimurium ATCC 13311 (gram-negative). Type of assay: functional, Salmonella enterica subsp. enterica serovar Typhimurium. To be noted: Salmonella enterica. The essentials: as §1
The test system of assay [23] is Shigella sonnei. Put plainly: Evaluated for the minimum inhibitory concentration (MIC) which inhibits the growth of Shigella sonnei ATCC 11060 (gram-negative). Type of assay: functional. The method in brief:
as §1

The subject of assay [24] is Serratia marcescens. Briefly: Evaluated for the minimum inhibitory concentration (MIC) which inhibits the growth of Serratia marcescens MIT B-43 (gram-negative). Type of assay: functional. The essentials: as §1
In assay [25] the test system is Staphylococcus epidermidis. Briefly: Evaluated for the minimum inhibitory concentration (MIC) which inhibits the growth of Staphylococcus epidermidis ATCC 14990 (gram-positive). It is filed as functional. The method in brief:
as §1

Assay [26] has as its system Staphylococcus aureus. Briefly: Evaluated for the minimum inhibitory concentration (MIC) which inhibits the growth of Staphylococcus aureus ATCC 25923 (gram-positive). Type of assay: functional. The method in brief: as §1
In assay [27] the test system is Streptococcus pyogenes. Briefly: Evaluated for the minimum inhibitory concentration (MIC) which inhibits the growth of Streptococcus pyogenes ATCC 10389 (gram-positive). It is filed as functional. The essentials:
as §1

Assay [28] deals with Micrococcus luteus. Put plainly: Evaluated for the minimum inhibitory concentration (MIC) which inhibits the growth of Sarcina lutea ATCC 9341 (gram-positive). Type of assay: functional. The essentials:
as §1

For `CC(C)(CO)SC1CC(=O)N1` (stereo not drawn), the minimal inhibitory concentration (MIC) in assay [1] is 100 µg/mL (≈ 571 µM); in [2], above 100 µg/mL; in assay [3], above 100 µg/mL; in [4], above 100 µg/mL; in [5] it was above 100 µg/mL; in assay [6], above 100 µg/mL. For the same compound, the MIC in assay [7], in assay [8], in [9], in assay [10], in assay [11] and in assay [12] was above 100 µg/mL throughout. For the same compound, the MIC in [13] and in [14] was above 100 µg/mL throughout.
For `CC1(C)SC2CC(=O)N2C1O` (stereo not drawn), the minimal inhibitory concentration (MIC) was 25 µg/mL (≈ 144 µM) in [15]; above 100 µg/mL in assay [16]; above 100 µg/mL in assay [17]; above 100 µg/mL in assay [18]; above 100 µg/mL in [19]; above 100 µg/mL in assay [20]. Moreover, the minimum inhibitory concentration (MIC) in [21], in assay [22], in assay [23], in assay [24], in assay [25] and in assay [26] was above 100 µg/mL in each case. Moreover, the MIC in [27] and in assay [28] was above 100 µg/mL each time.

These data come from ChEMBL document CHEMBL1121479, “Simple beta-lactam compounds derived from 6-aminopenicillanic acid” (1980).
